Data set [1] has as its system RAW264.7. Kind of data set: Inhibition of LPS/IFN-gamma-induced NO production in mouse RAW264.7 cells after 16 hrs. Format: functional, cell-based. As to conditions: RAW264.7, 16 h. Summed up: (§1)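 RAW 264.7 macrophages in RPMI 1640 with 10% FBS, 2 mM L-glutamine, penicillin/streptomycin, seeded at 5 × 10⁵ cells/mL. After 1 h, stimulated with LPS (100 ng/mL) plus IFN-γ (100 units/mL) and samples in DMSO (0.2% final) for 16 h at 37 °C. Supernatant nitrite measured by Griess assay at 570 nm against NaNO₂ standards. Inhibition rate taken relative to LPS/IFN-only wells.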

Data set [2] is described as follows: Cytotoxicity against mouse RAW264.7 cells assessed as cell viability at <10 uM after 16 hrs by MTT assay. It counts as cell-based. Conditions: read-out: Activity. Summed up:
(§2)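 RAW 264.7 cells grown in RPMI 1640 with 10% FBS, 2 mM L-glutamine, penicillin/streptomycin. Seeded at 5 × 10⁵ cells/mL in 96-well plates and co-treated with LPS (100 ng/mL), IFN-γ (100 units/mL) and samples in DMSO (0.2% final) for 16 h at 37 °C. MTT (200 μg/mL) added for a further 4 h. Formazan dissolved in DMSO, A540 read, compared with nontreated cells.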
(In general: Tetrazolium dyes change colour on reduction, which living cells bring about.)

The test system of data set [3] is RAW264.7. The experiment in a line: Cytotoxicity against mouse RAW264.7 cells assessed as cell viability at 20 uM after 16 hrs by MTT assay. It counts as cell-based. As to conditions: raw264.7, 16 h. Summed up:
as §2

The nature of data set [4]: Cytotoxicity against mouse RAW264.7 cells assessed as cell viability at 200 uM after 16 hrs by MTT assay. Format: cell-based. Conditions: read-out: Activity. Summed up: as §2
The subject of data set [5] is RAW264.7. Kind of data set: Inhibition of LPS/IFN-gamma-induced NO production in mouse RAW264.7 cells at non cytotoxic concentration after 16 hrs. Format: functional. Summed up:
as §1

The subject of data set [6] is RAW264.7. Kind of data set: Cytotoxicity against mouse RAW264.7 cells after 16 hrs by MTT assay. It counts as cell-based. Conditions: raw264.7, 16 h. Summed up:
as §2

The nature of data set [7]: Cytotoxicity against mouse RAW264.7 cells assessed as cell viability at 2 uM after 16 hrs by MTT assay. Conditions: read-out: Activity. Format: cell-based. Summed up: as §2

The structures appear in SMILES notation. pIC50: −log10 of the molar value. Some results are limits rather than exact numbers.

By pIC50 is commonly meant the negative decadic logarithm of the IC50, by convention in mol/L.

The compound `COc1cc(O)c(CC(O)C(C)(C)OC)c(O)c1C(=O)/C=C/c1ccc(O)cc1` (racemic) gave a negative logarithm of the IC50 (pIC50) in the data set with RAW264.7 [1] of 5.19. In data set [2], the viability at 16 h is over 95%.
For `COc1cc(O)c(CC=C(C)C)c(O)c1C(=O)CCc1ccc(O)cc1` [DIHYDROXANTHOHUMOL], the pIC50 with RAW264.7 [1] is 4.64. Further, the Activity entry in the data set with RAW264.7 [3] was “Non-toxic”. The viability at 16 h in data set [2] was over 95%.
Take `CC(C)=CCC1(CC=C(C)C)C(=O)C(O)=C(O)C1=O` [HULUPINIC ACID]: the pIC50 in the data set with RAW264.7 [1] was under 4.00. Moreover, the viability at 16 h, 200 µM in data set [4] is over 95%.
On to `CC(C)=CCC1=C2OC(C)(C)C=CC2(CC=C(C)C)C(=O)C(C(=O)CC(C)C)=C1O` (centres undefined) [LUPULONE A], for which, in the data set on RAW264.7 [5], the “inhibition (INH)” value is under 40%. The same compound had a pIC50 with RAW264.7 [1] of 4.70. Besides, the Activity entry in the data set on RAW264.7 [6] is “Toxic”.
As to `CC(C)=CCC1=C2OC(C)(C)C=CC2(CC=C(C)C)C(=O)C(C(=O)C(C)C)=C1O` (centres undefined) [LUPULONE B], in the data set with RAW264.7 [5], the “inhibition (INH)” value is reported as under 40%. This compound also had a pIC50 in the data set with RAW264.7 [1] of 4.85. In addition, the Activity entry in the data set on RAW264.7 [6] was “Toxic”.
As for `CC(C)=CCC1(CC=C(C)C)C(=O)C2=C(OC(C(C)(C)O)C2)C(C(=O)CC(C)C)=C1O` (centres undefined) [LUPULONE C], in the data set with RAW264.7 [5], the “inhibition (INH)” value is under 40%. This compound gave a pIC50 in the data set on RAW264.7 [1] of 4.20. Moreover, the Activity result with RAW264.7 [6] is reported as “Toxic”.
With `CC(C)=CCC1=C2OC(C(C)(C)O)CC2(CC=C(C)C)C(=O)C(C(=O)CC(C)C)=C1O` (centres undefined) [LUPULONE D], in the data set on RAW264.7 [5], the “inhibition (INH)” value is under 40%. The pIC50 in the data set on RAW264.7 [1] was 4.96. Also, the viability at 16 h, 2 µM in data set [7] was under 95%. Moreover, in the data set with RAW264.7 [6], the Activity result is reported as “Toxic”.
On the same counts, the results for `CC(C)=CCC1=C2OC(C(C)(C)O)CC2(CC=C(C)C)C(=O)C(C(=O)C(C)C)=C1O` (centres undefined) [LUPULONE E] are under 40%, 4.82, under 95% and “Toxic”.
`CC(C)C(=O)c1c(O)ccc2c1OC(C(C)(C)O)C2` (centres undefined) [LUPULONE F] gave a pIC50 in the data set with RAW264.7 [1] of under 4.00.
For `CC(C)=CCC1=C(O)C(C(=O)CC(C)C)=C(O)C(CC=C(C)C)(CC=C(C)C)C1=O` [LUPULONE], the “inhibition (INH)” value in the data set on RAW264.7 [5] was under 40%. Also, in the data set with RAW264.7 [1], the pIC50 was 4.77. The Activity result with RAW264.7 [6] is given as “Toxic”.
As for `COc1cc2c(c(O)c1C(=O)/C=C/c1ccc(O)cc1)CC(O)C(C)(C)O2` (centres undefined) [XANTHOHUMOL B], the pIC50 with RAW264.7 [1] was 5.25. Besides, in data set [2], the viability at 16 h was over 95%.
On the same counts, the results for `C=C(C)C(O)Cc1c(O)cc(OC)c(C(=O)/C=C/c2ccc(O)cc2)c1O` (centres undefined) [XANTHOHUMOL D] are 5.03 and over 95%.
On the same counts, the results for `COc1cc(O)c(CC=C(C)C)c(O)c1C(=O)/C=C/c1ccc(O)cc1` [XANTHOHUMOL] are 5.08 and over 95%.
